In PMC8521312 (The EMBO Journal, 2021):
Entries after “also recorded” stand apart in the source; their conditions may differ.

Tests used:
AS1411 DNA aptamer = assay: ELISA assay for AS1411-binding peptides; conditions: 0.04 μM aptamer, PBS, 1 h, room temperature, n = 3 technical replicates
In short: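 Streptavidin-coated wells were washed in PBS-T, loaded with 0.025 μM biotinylated peptide for 1 h at room temperature, and blocked with 1% BSA/PBS for 30 min at 37°C. DIG-labelled aptamer or control aptamer was added, then HRP anti-DIG (1/2,000 in 1% BSA-PBS, 30 min, 37°C). TMB substrate was read by absorbance at […]. PBS-T washes were done between steps.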

axonal Inpp5f mRNA = assay: FISH of axonal Inpp5f mRNA in DRG neurons; type: cell-based, rat; conditions: 10 µM AS1411 or control aptamer, 48 h, replated 18 h; n = 11–19 cells per sample; P < 0.05
[1] = test system: nucleolin-Kif5a motor complex; conditions: ref Perry et al, 2016, cited from earlier work
[2] = test system: nucleolin mRNA and protein; assay: Nucleolin knockdown in DRG neurons; type: cell-based, rat; conditions: siRNA targeting 3′UTR of nucleolin mRNA, 50 nM printed for control siRNAs; 96 h
In short: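 Three hours after plating, neurons were transfected with control siRNA (50 nM as printed) or either of two siRNAs against the nucleolin 3′UTR using a lipid transfection reagent. Cultures were fixed 96 h later for FISH/immunofluorescence. Sister cultures gave mRNA by RT-ddPCR and protein by immunoblot (milk block, HRP secondary 1:10,000, ECL).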

DRG neurons = assay: Hypotonic challenge; type: cell-based, mouse; conditions: ddH2O, 17–24 cells per sample, three biological repeats
HEK-293 cells = assay: Hypotonic challenge; type: cell-based, human; conditions: ddH2O, n = 24 cells per sample, p < 0.05, p < 0.01

## GGTGGTGGTGGTTGTGGTGGTGGTGG [AS1411]
AS1411 DNA aptamer
  binding of aptamer to GAR-derived peptides of 22–28 residues: showed binding
Axonal Inpp5f mRNA
  axonal Inpp5f mRNA (FISH): significant reduction in axonal Inpp5f mRNA
[1]; AS1411 perturbation of kinesin–nucleolin interactions
  axonal growth: accelerated axonal growth
[1]
  association of nucleolin with Kif5a motor complex: reduced; also recorded: perturbs the association of nucleolin with the Kif5a motor complex
  nucleolin localization to axons: perturbs nucleolin localization to axons

## siRNA 1: GUUGAAUGACAGAGCCUUUUU; siRNA 2: GGACAUUCCAAGACAGUAAUU
[2]
  endogenous nucleolin mRNA and protein: significantly reduced

B1: Ncl ΔGAR: HA-Dendra2-nucleolin with a GAR domain deletion (protein)
chain: MVKLAKAGKTHGEAKKMAPPPKEVEEDSEDEEMSEDEDDSSGEEEVVIPQKKGKKATTTPAKKVVVSQTKKAAVPTPAKKAAVTPGKKAVATPAKKNITPAKVIPTPGKKGAAQAKALVPTPGKKGAATPAKGAKNGKNAKKEDSDEDEDEEDEDDSDEDEDDEEEDEFEPPIVKGVKPAKAAPAAPASEDEEDDEDEDDEEDDDEEEEDDSEEEVMEITTAKGKKTPAKVVPMKAKSVAEEEDDEEEDEDDEDEDDEEEDDEDDDEEEEEEEPVKAAPGKRKKEMTKQKEAPEAKKQKVEGSEPTTPFNLFIGNLNPNKSVNELKFAISELFAKNDLAVVDVRTGTNRKFGYVDFESAEDLEKALELTGLKVFGNEIKLEKPKGRDSKKVRAARTLLAKNLSFNITEDELKEVFEDAMEIRLVSQDGKSKGIAYIEFKSEADAEKNLEEKQGAEIDGRSVSLYYTGEKGQRQERTGKTSTWSGESKTLVLSNLSYSATKETLEEVFEKATFIKVPQNPHGKPKGYAFIEFASFEDAKEALNSCNKMEIEGRTIRLELQGSNSRSQPSKTLFVKGLSEDTTEETLKESFEGSVRARIVTDRETGSSKGFGFVDFNSEEDAKAAKEAMEDGEIDGNKVTLDWAKPKKPQGKKTKFE
modifications: left off: HA, N-terminal, kept | Dendra2, N-terminal, kept
DRG neurons
  reduction of nucleolar signal on hypotonic challenge, FL vs ΔGAR: no difference between full‐length and ΔGAR mutant nucleolin
HEK-293 cells
  reduction of nucleolar signal on hypotonic challenge, FL vs ΔGAR: Significant differences between full‐length and GAR deletion nucleolin
